The text below walks through data of PubChem BioAssay.

Molecules are shown by their SMILES. Calls of active or inactive are those of the source.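 The calls were made as follows, unless noted: active = viability at or under a set limit in both replicates, limit being median viability minus 3 SD (cut at about 48% in these data, passing the limit was not always enough); inconclusive = at or under the limit in just one replicate; inactive = at or above the limit in both replicates.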

A short description of experiment [1]: reducers of endogenous Her2 protein level, primary screen, SKBR3 breast tumor cells, AlphaScreen, ATP viability (AID 461;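 active = Her2 level under about 52% in both replicate screens, with viability over 70% of control, limit read from the data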;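 as to Her2 level: lower value means less Her2 protein in the cells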;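 as to viability: percent of carrier control wells set as 100% viability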). Conditions: 18-24 h, measured here: SKBR3 viability, ATP luminescence, at 10 µM. On the technique in general: Alpha assays give light when donor and acceptor beads are brought close together.
Experiment [2] deals with Receptor tyrosine-protein kinase erbB-2 (Homo sapiens) (UniProt P04626). The experiment is described as above. The settings on record: 18-24 h, at 10 µM, stronger effect = lower value.
Receptor tyrosine-protein kinase erbB-2 (Homo sapiens), sequence (P04626 whole entry, looked up): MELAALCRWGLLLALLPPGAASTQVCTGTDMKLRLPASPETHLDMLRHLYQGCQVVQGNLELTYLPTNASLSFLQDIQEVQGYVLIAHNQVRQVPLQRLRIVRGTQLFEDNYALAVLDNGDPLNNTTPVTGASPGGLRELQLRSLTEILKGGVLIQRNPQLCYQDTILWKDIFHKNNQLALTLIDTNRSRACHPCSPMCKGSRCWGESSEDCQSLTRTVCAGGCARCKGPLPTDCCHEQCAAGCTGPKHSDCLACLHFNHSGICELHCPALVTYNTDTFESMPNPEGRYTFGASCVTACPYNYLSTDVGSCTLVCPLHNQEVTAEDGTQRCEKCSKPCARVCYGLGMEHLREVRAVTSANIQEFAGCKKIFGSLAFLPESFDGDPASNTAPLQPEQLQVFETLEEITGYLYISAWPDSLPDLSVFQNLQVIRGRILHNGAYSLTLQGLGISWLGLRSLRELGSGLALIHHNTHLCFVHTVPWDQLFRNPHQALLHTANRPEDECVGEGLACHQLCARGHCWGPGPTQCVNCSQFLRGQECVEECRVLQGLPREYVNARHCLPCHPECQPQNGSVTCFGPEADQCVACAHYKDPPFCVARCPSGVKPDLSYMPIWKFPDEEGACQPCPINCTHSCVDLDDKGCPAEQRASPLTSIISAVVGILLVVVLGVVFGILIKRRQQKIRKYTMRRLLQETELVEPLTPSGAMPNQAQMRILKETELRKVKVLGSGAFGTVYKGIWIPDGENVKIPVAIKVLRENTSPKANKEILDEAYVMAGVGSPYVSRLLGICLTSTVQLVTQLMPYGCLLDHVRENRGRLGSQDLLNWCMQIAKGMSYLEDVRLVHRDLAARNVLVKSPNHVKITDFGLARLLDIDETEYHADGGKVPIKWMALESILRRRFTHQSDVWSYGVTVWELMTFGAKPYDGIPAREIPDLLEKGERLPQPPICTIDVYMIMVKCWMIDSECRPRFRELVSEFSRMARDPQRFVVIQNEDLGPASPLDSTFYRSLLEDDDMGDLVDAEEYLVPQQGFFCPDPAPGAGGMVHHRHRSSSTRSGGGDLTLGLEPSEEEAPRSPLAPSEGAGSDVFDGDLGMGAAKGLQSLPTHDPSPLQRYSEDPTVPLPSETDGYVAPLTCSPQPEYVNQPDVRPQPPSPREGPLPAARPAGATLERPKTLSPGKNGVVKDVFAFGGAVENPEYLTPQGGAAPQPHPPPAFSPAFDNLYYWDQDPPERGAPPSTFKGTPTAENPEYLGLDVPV
Experiment [3] is described as follows: SK-BR-3 cell growth inhibitors, pilot screen, 24 h, human (AID 572;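 active = viability at or below 10% of carrier control in both of two separate runs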;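 also: compound exposure lasted between 18 and 24 h rather than exactly 24 h; 100% = carrier-treated control wells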). Conditions: SK-BR-3 viability, CellTiter-Glo luminescence, at 10 µM, stronger effect = lower value. (Cellular ATP, detected with luciferase, serves as a proxy for viable cell number.)
A short description of experiment [4]: HUVEC growth inhibition – cell-based, human, primary screen (AID 575;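 active = viability at or below 30% in both replicate assays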;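 also: 100% = median of untreated cell wells with 0.1% DMSO on each plate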). The settings on record: HUVEC proliferation, CellTiter-Glo luminescence, 72 h; at 10 µM; stronger effect = lower value. The essentials: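 Timing: 72 h treatment at 37 °C; material: HUVEC primary cells; technique: CellTiter-Glo luminescence measuring cellular ATP; controls: vehicle and MePR control wells; measure: percent of median DMSO-control luminescence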

Experiment [5] can be described thus: growth inhibitors of H69AR lung tumor, primary screen, human, duplicate replicates (AID 580).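 Also: 100% = mean luminescence of untreated wells and 0% = no signal.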 Conditions: H69AR lung tumor cells viability, ATP luminescence, 72 h; at 10 µM; stronger effect = lower value.
The nature of experiment [6]: reversal of MRP1-mediated doxorubicin resistance, pilot screen, H69AR cells, doxorubicin co-treatment (AID 601;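 active = viability loss from added drug above about 55%, and viability with drug at most 40%, in both replicates, limit read from the data, passing the limit was not always enough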). The settings on record: CellTiter-Glo, 72 h, at 10 µM; for differential viability (reversal): stronger effect = higher value.
Experiment [7] in a line: 384-well plate pilot, post-Golgi transport modulator project, inhibition of yeast transport mutant growth (AID 636; in the data active = inhibition above about 31%). The settings on record: absorbance 615 nm, about 18 h, stronger effect = higher value.
Experiment [8] is described as follows: growth suppression of yeast trafficking mutant, preliminary HTS, modulators of trafficking downstream of Golgi apparatus project, 1536-format plate, OD 615 nm (AID 637; in the data active = inhibition above about 30%). The settings on record: yeast transport mutant growth, absorbance 615 nm, 18 h; stronger effect = higher value.
[9] abbreviates: H69AR cells + 2 uM doxorubicin, measured here: viability with 2 uM doxorubicin, stronger effect = lower value.
[10] abbreviates: H69AR cells, compound alone cytotoxicity.

Broadly, the viability is a read-out of living cells in per cent, often relative to untreated cells. Broadly, the inhibition is the relative decrease from the control value, in per cent. As for `N#CCCCN1C(=O)C(O)(CC(=O)c2ccc3c(c2)OCCO3)c2ccccc21` (stereo not given), the viability in experiment [1] was 100%; in experiment [3], 100% (inactive); in experiment [4], 89.5% (inactive); in experiment [5], 85.3% (inactive); in experiment [6] (setting [9]), 79.2%; in experiment [6] (setting [10]), 85.3%. In addition, in experiment [2], the Her2 level was 93.5% (inactive). Besides, the differential viability (reversal) in experiment [6] (H69AR cells + 2 uM doxorubicin) was 6.12% (inactive). Further, the inhibition in experiment [7] is -2.89% (inactive); in experiment [8], -9.03% (inactive).
Consider `Cc1cc(NC(=O)c2ccccc2Oc2ccccc2)no1`, for which the viability in experiment [1] is 97%; in experiment [3] it was 97% (inactive); in experiment [4], 93.5% (inactive); in experiment [5], 110% (inactive); in experiment [6] (setting [9]), 93.5%; in experiment [6] (setting [10]) it was 110%. The Her2 level in experiment [2] was 92.5% (inactive). Further, the differential viability (reversal) in experiment [6] (H69AR cells + 2 uM doxorubicin) was 16.8% (inactive). Besides, the inhibition is -5.33% (inactive) in experiment [7] and 2.42% (inactive) in experiment [8].
As to `COC(=O)C1=C(C)OC(N)=C(C#N)C1c1ccccc1` (stereo not given), the viability is 94.5% in experiment [1]; 94.5% (inactive) in experiment [3]; 102% (inactive) in experiment [4]; 94% (inactive) in experiment [5]; 82% in experiment [6] (setting [9]); 94% in experiment [6] (setting [10]). In experiment [2], the Her2 level was 77% (inactive). For the same compound, in experiment [6] (H69AR cells + 2 uM doxorubicin), the differential viability (reversal) is 12.1% (inactive). Also, the inhibition was -1.18% (inactive) in experiment [7] and -9.82% (inactive) in experiment [8].
Turning to `COc1ccc(CN(CC(=O)NCc2ccco2)C(=O)CCC(=O)Nc2nccs2)cc1`, the viability in experiment [1] is 96%; in experiment [3], 96% (inactive); in experiment [4] it was 85.5% (inactive); in experiment [5] it was 101% (inactive); in experiment [6] (setting [9]), 89.6%; in experiment [6] (setting [10]) it was 101%. The Her2 level in experiment [2] was 104% (inactive). Further, the differential viability (reversal) in experiment [6] (H69AR cells + 2 uM doxorubicin) was 11% (inactive). Besides, the results for the inhibition in experiment [7] and in experiment [8] were 1.22% (inactive) and -2.13% (inactive), respectively.
For `COc1cc(C)nc(NS(=O)(=O)c2ccc(C)cc2)n1`, the viability in experiment [1] is 122%; in experiment [3], 122% (inactive); in experiment [4], 98.5% (inactive); in experiment [5] it was 84.9% (inactive); in experiment [6] (setting [9]), 86.2%; in experiment [6] (setting [10]), 84.9%. Besides, the Her2 level in experiment [2] was 88% (inactive). The differential viability (reversal) in experiment [6] (H69AR cells + 2 uM doxorubicin) is -1.31% (inactive). For the same compound, the figures for the inhibition in experiment [7] and in experiment [8] were -3.82% (inactive) and 0.65% (inactive), respectively.
As for `O=C(C1CC1)N(Cc1ccco1)c1nc(-c2ccccc2)cs1`, the viability was 96.5% in experiment [1]; 96.5% (inactive) in experiment [3]; 81.4% (inactive) in experiment [4]; 86.4% (inactive) in experiment [5]; 84.7% in experiment [6] (setting [9]); 86.4% in experiment [6] (setting [10]). In addition, in experiment [2], the Her2 level was 108% (inactive). Besides, in experiment [6] (H69AR cells + 2 uM doxorubicin), the differential viability (reversal) is 1.75% (inactive). The values for the inhibition in experiment [7] and in experiment [8] were -5.6% (inactive) and -8.36% (inactive), respectively.
Turning to `COC(=O)CC1SC(=O)NC1=O` (stereo not given), the viability in experiment [1] is 110%; in experiment [3], 110% (inactive); in experiment [4], 102% (inactive); in experiment [5], 105% (inactive); in experiment [6] (setting [9]), 94.6%; in experiment [6] (setting [10]), 105%. Besides, in experiment [2], the Her2 level was 120% (inactive). The differential viability (reversal) in experiment [6] (H69AR cells + 2 uM doxorubicin) was 10.4% (inactive). In addition, the inhibition in experiment [7] is 1.05% (inactive); in experiment [8], -7.21% (inactive).
For `O=S(=O)(Nc1cccc2ncccc12)c1cccs1`, the viability in experiment [1] is 256%; in experiment [3], 256% (inactive); in experiment [4], 23.9% (active); in experiment [5], 1.71% (active); in experiment [6] (setting [9]), 1.37%; in experiment [6] (setting [10]) it was 1.71%. In addition, in experiment [2], the Her2 level is 13% (active). Moreover, in experiment [6] (H69AR cells + 2 uM doxorubicin), the differential viability (reversal) is 0.345% (inactive). Besides, the results for the inhibition in experiment [7] and in experiment [8] were 0.92% (inactive) and 6.19% (inactive), respectively.
As to `Cc1oc2c(CN3CCCC3)c(O)ccc2c(=O)c1-c1ccccc1`, the viability was 88.5% in experiment [1]; 88.5% (inactive) in experiment [3]; 80.1% (inactive) in experiment [4]; 89% (inactive) in experiment [5]; 86% in experiment [6] (setting [9]); 89% in experiment [6] (setting [10]). In addition, the Her2 level in experiment [2] is 82% (inactive). In addition, in experiment [6] (H69AR cells + 2 uM doxorubicin), the differential viability (reversal) is 2.93% (inactive). For the same compound, the results for the inhibition in experiment [7] and in experiment [8] were -4.34% (inactive) and 0.48% (inactive), respectively.
Consider `CSc1nnc2n(CCc3ccccc3)c(=O)c3c4c(sc3n12)CCCC4`, for which the viability in experiment [1] was 104%; in experiment [3], 104% (inactive); in experiment [4], 96.3% (inactive); in experiment [5] it was 102% (inactive); in experiment [6] (setting [9]), 76%; in experiment [6] (setting [10]), 102%. Further, the Her2 level in experiment [2] is 94% (inactive). For the same compound, in experiment [6] (H69AR cells + 2 uM doxorubicin), the differential viability (reversal) is 25.7% (inactive). Besides, the values for the inhibition in experiment [7] and in experiment [8] were -1.45% (inactive) and 0.16% (inactive), respectively.
With `CCOc1ccc(OCc2ccc(C(=O)Nc3cccc(C)n3)o2)cc1`, the viability is 101% in experiment [1]; 101% (inactive) in experiment [3]; 84.1% (inactive) in experiment [4]; 93.4% (inactive) in experiment [5]; 87.3% in experiment [6] (setting [9]); 93.4% in experiment [6] (setting [10]). The Her2 level in experiment [2] was 85% (inactive). Moreover, the differential viability (reversal) in experiment [6] (H69AR cells + 2 uM doxorubicin) was 6.08% (inactive). Also, the inhibition in experiment [7] was -1.58% (inactive); in experiment [8], -1.61% (inactive).
Turning to `COc1ccccc1CNC(=O)C1CCCN(S(=O)(=O)c2cnc[nH]2)C1` (stereo not given), the viability in experiment [1] was 94%; in experiment [3], 94% (inactive); in experiment [4] it was 105% (inactive); in experiment [5] it was 109% (inactive); in experiment [6] (setting [9]), 92.3%; in experiment [6] (setting [10]), 109%. Moreover, the Her2 level in experiment [2] was 102% (inactive). Further, the differential viability (reversal) in experiment [6] (H69AR cells + 2 uM doxorubicin) was 16.7% (inactive). Further, the inhibition in experiment [7] is 1.47% (inactive); in experiment [8] it was -0.98% (inactive).
In the case of `Cc1cccc(NC(=O)COc2ccc(Br)cc2)n1`, the viability in experiment [1] was 126%; in experiment [3], 126% (inactive); in experiment [4] it was 90.5% (inactive); in experiment [5], 99.4% (inactive); in experiment [6] (setting [9]) it was 92.4%; in experiment [6] (setting [10]), 99.4%. For the same compound, the Her2 level in experiment [2] was 110% (inactive). Besides, the differential viability (reversal) in experiment [6] (H69AR cells + 2 uM doxorubicin) is 6.92% (inactive). Besides, the inhibition was -5.19% (inactive) in experiment [7] and 11% (inactive) in experiment [8].
Consider `COc1ccc2nc3oc(C(=O)NC4CCN(Cc5ccccc5)CC4)cc3cc2c1`, for which the viability in experiment [1] was 76.5%; in experiment [3], 76.5% (inactive); in experiment [4], 57.5% (inactive); in experiment [5], 82.6% (inactive); in experiment [6] (setting [9]) it was 80.9%; in experiment [6] (setting [10]), 82.6%. In experiment [2], the Her2 level is 89.5% (inactive). Moreover, the differential viability (reversal) in experiment [6] (H69AR cells + 2 uM doxorubicin) was 1.69% (inactive). Besides, the inhibition is -2.76% (inactive) in experiment [7] and -14.8% (inactive) in experiment [8].
With `CCCCOc1ccccc1C(=O)NCCCC(=O)O`, the viability in experiment [1] is 92.5%; in experiment [3], 92.5% (inactive); in experiment [4], 95.4% (inactive); in experiment [5], 87.1% (inactive); in experiment [6] (setting [9]) it was 79.6%; in experiment [6] (setting [10]), 87.1%. The Her2 level in experiment [2] was 80.5% (inactive). The differential viability (reversal) in experiment [6] (H69AR cells + 2 uM doxorubicin) is 7.52% (inactive). For the same compound, the inhibition in experiment [7] is -4.08% (inactive); in experiment [8] it was -0.55% (inactive).
`Cc1cc(C)cc(NS(=O)(=O)c2ccc3[nH]cc(C(=O)NCc4ccco4)c(=O)c3c2)c1`: the viability in experiment [1] is 97%; in experiment [3] it was 97% (inactive); in experiment [4] it was 19% (active); in experiment [5], 41.1% (active); in experiment [6] (setting [9]) it was 77%; in experiment [6] (setting [10]), 41.1%. In addition, in experiment [2], the Her2 level was 87% (inactive). In addition, the differential viability (reversal) in experiment [6] (H69AR cells + 2 uM doxorubicin) was -35.9% (inactive). The inhibition in experiment [7] was -5.39% (inactive); in experiment [8], 1.45% (inactive).
